Measurements: article PMC8753134 (Research and Practice in Thrombosis and Haemostasis, 2022)
Structures can show the parent of a compound that is named as a salt. Where two headings read alike, the source gives them in different places. No end group written: not given here.

How the values were obtained:
[1] = cited from earlier work
[2] = type: in vitro ADME, human; settings: spiked 1 ng/mL, 3 hours after sampling, absence of inhibitor, n = 3
[3] = system: FXIIa and PKa (contact activation-mediated BK formation); assay: Screening of serine protease inhibitors against artificial ex vivo BK formation; type: biochemical, human; settings: citrate plasma; for BK levels after 4.5 hours: 4.5 hours after sampling, n = 3
Procedure, shortened: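 Fresh blood in citrate, with serine protease inhibitors present singly (e.g., 2 mM AEBSF), then combinations of the most promising; uninhibited plasma as reference. BK was quantified by in-house LC-MS/MS immediately (reference value) and up to 4.5 h after sampling, given as relative abundance. Samples were analysed directly without long-term storage.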

## NCCCC[C@H](N)C(=O)N[C@@H](CCCN=C(N)N)C(=O)N1CCC[C@H]1C(=O)N1CCC[C@H]1C(=O)NCC(=O)N[C@@H](Cc1ccccc1)C(=O)N[C@@H](CO)C(=O)N1CCC[C@H]1C(=O)N[C@@H](Cc1ccccc1)C(=O)N[C@@H](CCCN=C(N)N)C(=O)O [KBK, Kallidin]
[1]
  half-life: < 1 min
[2]
  change of spiked plasma kinin level: −100%

## CC(=O)N[C@@H](CC(C)C)C(=O)N[C@@H](CC(C)C)C(=O)N[C@H](C=O)CCCNC(=N)N [leupeptin, leupeptin hemisulfate]
[3]
  BK levels after 4.5 hours: BK levels were increased

## N=C(N)c1ccc2cc(OC(=O)c3ccc(N=C(N)N)cc3)ccc2c1 [nafamostat, nafamostat mesylate]
[3]
  BK levels after 4.5 hours: BK levels were increased

## RPPGF [BK‐(1‐5), Bradykinin 1–5]
[1]; inactive metabolite
  half-life: ≈ 90 minutes

## RPPGFSP [BK‐(1‐7), Bradykinin 1–7]
[2]
  change of spiked plasma kinin level: −65.7%

## RPPGFSPFR [BK, Bradykinin]
[1]
  half-life: < 1 min

## hexadimethrine bromide [HDMB]
[3]; tube prespiked with inhibitor, n = 3, LC-MS/MS
  BK level as % of uninhibited plasma: 0.4%
